# What was measured:
# [1] = folding enthalpy; higher = less favourable; fluorescence melt of hairpins on a sequencing array, two-state fit; settings: sodium 0.088 M
# Outline: (§1)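 Cy3 fluorescence of library hairpins on a sequenced MiSeq flow cell, with annealed Cy3 and quencher oligos, was imaged in 50 mM Na-HEPES pH 8.0, 25 mM NaCl in 2.5 °C steps up to 60 °C. Signals were normalised to pre-quench Cy3 and to control variants. Melting temperature and folding enthalpy came from bootstrapped two-state fits, inverse-variance combined over four replicates. Fitted temperatures were raised by 9.35 °C to match UV melts.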
# [2] = melting temperature; fluorescence melt of hairpins on a sequencing array, two-state fit, raised by 9.35 °C to match UV melts; settings: sodium 0.088 M
# Outline: as §1
Sequence,folding enthalpy [1],Tm [2]
GCCCCACGAAAGTGAGGC (((.(((....))).))),-37.8 kcal/mol,55.8 °C
GCCCCAGGAAACCAGGGC ((((..(....)..)))),-23.4 kcal/mol,45.6 °C
GCCCCAGGAAACTGGAGC ((.((((....)))).)),-25.3 kcal/mol,46.7 °C
GCCCCCCGAAAGGGCGGC (((.(((....))).))),-32.6 kcal/mol,60.2 °C
GCCCCCGGAAACGAGGGC ((((.((....)).)))),-28.1 kcal/mol,56 °C
GCCCCCGGAAACGGGGAC (.(((((....))))).),-11.4 kcal/mol,53.2 °C
GCCCCCTCGAAAGAGGGC (((..(((....)))))),-6 kcal/mol,37.6 °C
GCCCCGCGAAAGCAAGGC (((..((....))..))),-16.2 kcal/mol,46.5 °C
GCCCCGCGAAAGCAGCGC ((.(.((....)).).)),-14.2 kcal/mol,39.7 °C
GCCCCGCGAAAGCCCGGC (((..((....))..))),-14.7 kcal/mol,38.9 °C
GCCCCGCGAAAGCCTGGC (((..((....))..))),-17 kcal/mol,39.5 °C
GCCCCGCGAAAGCTAGGC (((..((....))..))),-18.7 kcal/mol,45 °C
GCCCCGCGAAAGCTCGGC (((..((....))..))),-20.3 kcal/mol,38.8 °C
GCCCCGGGAAACCGGAGC ((.((((....)))).)),-22.7 kcal/mol,56.1 °C
GCCCCTCGAAAGAGAGGC (((.(((....))).))),-31.4 kcal/mol,52.8 °C
GCCCCTCGAAAGAGGGC (((.(((....)))))),-13 kcal/mol,61.5 °C
GCCCCTTCGAAAGAAGGC (((..(((....)))))),-8.55 kcal/mol,37 °C
GCCCGAACGAAAGTTGGC (((..(((....)))))),-19.2 kcal/mol,42.6 °C
GCCCGAGGAAACTCGGAC (.(((((....))))).),-13.1 kcal/mol,48.4 °C
GCCCGCGAAAGCGCAGGC ((((((....)))..))),-20.1 kcal/mol,56.3 °C
GCCCGCGAAAGCGCTGGC ((((((....)))..))),-16.5 kcal/mol,58.5 °C
GCCCGCGAAAGCGTAGGC ((((((....)))..))),-22.3 kcal/mol,62.4 °C
GCCCGCGGAAACACGGGC (((((.(....).))))),-47.9 kcal/mol,62.9 °C

Sequence,folding enthalpy [1],Tm [2]
GCCCGGCGAAAGCCGAGC ((.((((....)))).)),-18.4 kcal/mol,68.3 °C
GCCCGGCGAAAGCCTCGC ((..(((....)))..)),-6.9 kcal/mol,27.3 °C
GCCCGGCGAAAGCGCGGC (((..((....))..))),-16.1 kcal/mol,61.7 °C
GCCCGGCGAAAGCGTGGC (((..((....))..))),-20.2 kcal/mol,57.9 °C
GCCCGGTCGAAAGACGGC (((..(((....)))))),-18.1 kcal/mol,51.7 °C
GCCCGTCCGAAAGGAGGC (((..(((....)))))),-13.9 kcal/mol,43.6 °C
GCCCGTCGAAAGACGGC (((.(((....)))))),-10.7 kcal/mol,63.6 °C
GCCCGTTCGAAAGAAGGC (((..(((....)))))),-12.3 kcal/mol,33.1 °C
GCCCTACGAAAGTAAGGC (((.(((....))).))),-31.3 kcal/mol,47.4 °C
GCCCTACGAAAGTACGGC (((.(((....))).))),-27.3 kcal/mol,46.2 °C
GCCCTAGGAAACTAGAGC ((.((((....)))).)),-25 kcal/mol,34.3 °C
GCCCTATCGAAAGATGGC (((..(((....)))))),-23.5 kcal/mol,37.5 °C
GCCCTCGAAAGAGACGGC ((((((....)))..))),-25.3 kcal/mol,44.8 °C
GCCCTCGAAAGAGAGGGC ((((((....)))..))),-33 kcal/mol,59.9 °C
GCCCTCGAAAGAGATGGC ((((((....)))..))),-23.6 kcal/mol,46.4 °C
GCCCTCGAAAGAGCGGC ((((((....))).))),-37.3 kcal/mol,55.7 °C
GCCCTCGAAAGAGGTGGC ((((((....)))..))),-17.7 kcal/mol,48.4 °C
GCCCTCGGAAACGAGAGC ((.((((....)))).)),-27.2 kcal/mol,49.1 °C
GCCCTCGGAAACGAGGAC (.(((((....))))).),-13.4 kcal/mol,50.3 °C
GCCCTGCCGAAAGGCGGC (((..(((....)))))),-9.83 kcal/mol,54.9 °C
GCCCTGCGAAAGCACGGC (((.(((....))).))),-39.6 kcal/mol,52 °C
GCCCTGCGAAAGCAGAGC ((.((((....)))).)),-18.8 kcal/mol,60.4 °C
GCCCTGCGAAAGCCGGGC ((((.((....)).)))),-32.9 kcal/mol,69 °C

Sequence,folding enthalpy [1],Tm [2]
GCCCTGCGAAAGCGGTGC ((.(.((....)).).)),-20.2 kcal/mol,48 °C
GCCCTGCGAAAGCTAGGC (((..((....))..))),-20.3 kcal/mol,55.2 °C
GCCCTGCGAAAGCTGAGC ((.(.((....)).).)),-13.9 kcal/mol,47.2 °C
GCCCTTCGAAAGAATGGC (((.(((....))).))),-34.3 kcal/mol,47.4 °C
GCCCTTGGAAACGAGGGC (((((.(....).))))),-41.4 kcal/mol,57.5 °C
GCCGAACGAAAGTTGGC (((.(((....)))))),-32.3 kcal/mol,57.2 °C
GCCGAAGGAAACCTCGGC (((((.(....).))))),-34.6 kcal/mol,54.6 °C
GCCGACCGAAAGGTGGC (((.(((....)))))),-34 kcal/mol,62 °C
GCCGACGAAAGTCAGGC ((((((....))).))),-39.5 kcal/mol,64.1 °C
GCCGACGAAAGTCATGGC ((((((....)))..))),-34.5 kcal/mol,51.6 °C
GCCGACGAAAGTCCAGGC ((((((....)))..))),-25.2 kcal/mol,51.7 °C
GCCGACGAAAGTCCGGC ((((((....))).))),-31.1 kcal/mol,61.2 °C
GCCGACGAAAGTCTGGC ((((((....))).))),-34.6 kcal/mol,58.2 °C
GCCGACGGAAACGCCAGC ((.(.((....)).).)),-13.3 kcal/mol,33.8 °C
GCCGACGGAAACGTCAGC ((.((((....)))).)),-23.6 kcal/mol,49.6 °C
GCCGACTCGAAAGAGGGC (((..(((....)))))),-23.1 kcal/mol,47.1 °C
GCCGAGAAATCGGC (((((....))))),-28.4 kcal/mol,64.8 °C
GCCGAGCGAAAGCAGGGC (((..((....))..))),-26.3 kcal/mol,57.2 °C
GCCGAGCGAAAGCCCTGC ((.(.((....)).).)),-13.7 kcal/mol,33.5 °C
GCCGAGCGAAAGCCTGGC (((..((....))..))),-17 kcal/mol,62.6 °C
GCCGAGCGAAAGCTGAGC ((..(((....)))..)),-11.2 kcal/mol,51.2 °C
GCCGAGCGAAAGCTGCGC ((..(((....)))..)),-17.8 kcal/mol,56.4 °C
GCCGAGGGAAACCTCAGC ((.((((....)))).)),-23.7 kcal/mol,43.1 °C

Sequence,folding enthalpy [1],Tm [2]
GCCGATCCGAAAGGAGGC (((..(((....)))))),-36.8 kcal/mol,52.7 °C
GCCGATGGAAACATCGAC (.(((((....))))).),-16.3 kcal/mol,48 °C
GCCGCACCGAAAGGTGGC (((..(((....)))))),-8.56 kcal/mol,53.5 °C
GCCGCACGAAAGTGGGC (((.(((....)))))),-20.9 kcal/mol,62.8 °C
GCCGCAGCGAAAGCTGGC (((..(((....)))))),-9.6 kcal/mol,56.7 °C
GCCGCAGGAAACTGCAGC ((.((((....)))).)),-19 kcal/mol,49 °C
GCCGCCGAAAGGCGAGGC ((((((....)))..))),-14.4 kcal/mol,60.6 °C
GCCGCCGAAAGGCTAGGC ((((((....)))..))),-27.9 kcal/mol,60.5 °C
GCCGCGCGAAAGCATGGC (((..((....))..))),-26.7 kcal/mol,60.1 °C
GCCGCGCGAAAGCCCTGC ((.(.((....)).).)),-12.1 kcal/mol,28.6 °C
GCCGCGCGAAAGCGACGC ((..(((....)))..)),-11.9 kcal/mol,55.1 °C
GCCGCGCGAAAGCGCAGC ((.((((....)))).)),-15.2 kcal/mol,64 °C
GCCGCGCGAAAGCTGGGC (((..((....))..))),-20 kcal/mol,56.3 °C
GCCGCTCCGAAAGGAGGC (((..(((....)))))),-9.81 kcal/mol,55.4 °C
GCCGCTGGAAACAGCGAC (.(((((....))))).),-13.9 kcal/mol,52.6 °C
GCCGGAGGAAACCCCGGC (((((.(....).))))),-36 kcal/mol,59.6 °C
GCCGGCGAAAGCCAAGGC ((((((....)))..))),-22.8 kcal/mol,65.3 °C
GCCGGCGAAAGCCCTGGC ((((((....)))..))),-16.2 kcal/mol,56.6 °C
GCCGGCGAAAGCCTCGGC ((((((....)))..))),-19.9 kcal/mol,53.3 °C
GCCGGCGGAAACGCCAGC ((.((((....)))).)),-15.4 kcal/mol,58.5 °C
GCCGGCTCGAAAGAGGGC (((..(((....)))))),-19.2 kcal/mol,46.9 °C
GCCGGGACGAAAGTCGGC (((..(((....)))))),-29.8 kcal/mol,60.9 °C

# Reference: the array DNA melting data of Ke et al. (doi:10.1101/2024.01.08.574731)
